# Measured values pooled from the literature.
# Organism: Mycobacterium tuberculosis
# Effect on: microbial growth
# Strain: H37RV
Compound,conditions,endpoint,result
CC(c1cccnc1)n1c(=S)[nH]c2ccc(Cl)cc2c1=O (stereo not shown),,MIC90,66.2 µM
NNC(=O)c1ccncc1,,MIC50,0.56 µg/mL
Clc1ccc(CCNc2cc(-c3ccccn3)nc3cc(Br)nn23)cc1,,MIC,36 µM
O=c1c2ccncc2[nH]c(=S)n1Cc1cccnc1,,MIC90,> 100 µM
Nc1c(C(=O)NCc2ccc(F)cc2)sc2nc(-c3ccccc3)ccc12,,IC50,> 100 µM
NCC[C@H](O)C(=O)N[C@@H]1C[C@H](N)[C@@H](O[C@H]2O[C@H](CN)[C@@H](O)[C@H](O)[C@H]2O)[C@H](O)[C@H]1O[C@H]1O[C@H](CO)[C@@H](O)[C@H](N)[C@H]1O,2.5 µg/mL,inhibition,~90%
CC(C)c1ccc(Cn2c(=S)[nH]c3ccc(Cl)cc3c2=O)cn1,,MIC90,> 100 µM
Nc1c(C(=O)N2CCOCC2)sc2nc(Cl)ccc12,,IC50,> 100 µM
Cc1nnc2nc(-c3ccccn3)cc(NCCc3ccc(Cl)cc3)n12,5 days,MIC,17 to 50 µM
COCCNC(=O)c1sc2nc(-c3ccc(OC)cc3)cc(C(F)(F)F)c2c1N,,IC50,> 100 µM
NC(=S)c1cncc(Cn2c(=S)[nH]c3cc(CO)c(Cl)cc3c2=O)c1,,MIC90,4.61 µM
COc1ccc(-c2cc(C(F)(F)F)c3c(N)c(C(=O)NCCSC)sc3n2)cc1,,IC50,42 µM
Cc1ccc(CCNc2cc(-c3ccccn3)nc3cc(Br)nn23)cc1,,MIC,25 µM
